Measurements from ChEMBL document CHEMBL1772948, “Chemistry and biology of macrolide antiparasitic agents” (J Med Chem, 2011).
Values after ≈ are worked out from the molar mass of the structure shown. Active and inactive are the calls of the source. The rule behind the calls is not given here.

Legend:
Toxoplasma gondii [1] = test: Antiparasitic activity against green fluorescent protein expressing […] deficient Toxoplasma gondii RH infected in HFF assessed as decrease in density of parasitophorous vacuoles at 10 uM treated immediately after infection measured after 24 hrs by microscopic analysis; type: functional, organism-based
Summary of the method: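 GFP T. gondii RHΔhxgprt in HFF, compound (10 μM) added either with the inoculum ("0h") or after 6 h pre-infection and washing ("6h"); vacuoles per microscope field scored at 24 h, at least 20 random fields from each of three experiments.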

Bacillus subtilis = test: Antibacterial activity against Bacillus subtilis; type: functional
Toxoplasma gondii [2] = test: Antiparasitic activity against yellow fluorescent protein expressing Toxoplasma gondii 2F-1 treated immediately after infection for 48 hrs followed by reinoculated into fresh HFF monolayers measured after 48 hrs; type: functional, organism-based; conditions: 2F-1, 48 h
Summary of the method: (§1)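 Two-cycle protocol in HFF at 37 °C, 5% CO2, DMEM with 10% FBS. "0h": compound added with parasites, 48 h. "6h": parasites pre-incubated 6 h, uninvaded parasites removed, fresh medium with compound added, 42 h. Released tachyzoites were then harvested, purified and inoculated into fresh HFF without compound for the 2nd cycle. At least triplicate.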

Toxoplasma gondii [3] = test: Antiparasitic activity against yellow fluorescent protein expressing Toxoplasma gondii 2F-1 infected in HFF treated immediately after infection measured after 48 hrs; type: functional, organism-based; conditions: 2F-1, 48 h
HFF = test: Cytotoxicity against HFF after 48 hrs by MTS assay; type: cell-based; conditions: human
Summary of the method: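 Low-passage HFF seeded in 96-well plates and incubated 24h at 37 °C, then exposed to varying macrolide concentrations for 2 days; medium replaced with fresh medium plus MTS, 4h at 37 °C, absorbance 490 nm; CC50 = dose reducing viability by 50%.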

Toxoplasma gondii [4] = test: Antiparasitic activity against yellow fluorescent protein expressing Toxoplasma gondii 2F-1 treated 6 hrs after infection for 42 hrs followed by reinoculated into fresh HFF monolayers measured after 48 hrs; type: functional, organism-based; summary of the method: as §1
Toxoplasma gondii [5] = test: Antiparasitic activity against yellow fluorescent protein expressing Toxoplasma gondii 2F-1 infected in HFF treated 6 hrs after infection measured after 48 hrs; type: functional, organism-based
Toxoplasma gondii [6] = test: Antiparasitic activity against Toxoplasma gondii 2F-1 expressing yellow fluorescent protein infected in HFF after 4 days; type: functional, organism-based; conditions: 2F-1, 96 h
Toxoplasma gondii [7] = test: Antiparasitic activity against clindamycin-resistant Toxoplasma gondii 4 infected in HFF assessed as reduction of ycf24/UPRT genes copy number ratio at 1 uM treated for 48 hrs immediately after infection followed by reinoculated into fresh HFF monolayers measured after 48 hrs by RT-PCR analysis; type: functional
Summary of the method: (§2)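 Tachyzoites were seeded on confluent HFF in 6-well plates at 2×10^5 per well, in DMEM with 10% FBS and 1% PS at 37 °C, 5% CO2. Harvested tachyzoites were reinoculated into fresh HFF without drug for a second cycle. Parasites were pelleted by centrifugation and the plastid ycf24 to nuclear UPRT copy ratio was read by qPCR (40 cycles, 94 °C 3 s / 60 °C 30 s). At least triplicate.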

Toxoplasma gondii [8] = test: Antiparasitic activity against clindamycin-resistant Toxoplasma gondii 4 infected in HFF assessed as reduction of ycf24/UPRT genes copy number ratio at 1 uM treated for 48 hrs after 6 hrs infection followed by reinoculated into fresh HFF monolayers measured after 48 hrs by RT-PCR analysis; type: functional
Toxoplasma gondii [9] = test: Antiparasitic activity against green fluorescent protein expressing hwgprt deficient Toxoplasma gondii RH infected in HFF assessed as reduction of ycf24/UPRT genes copy number ratio at 1 uM treated for 48 hrs after 6 hrs infection followed by reinoculated into fresh HFF monolayers measured after 48 hrs by RT-PCR analysis; type: functional
Toxoplasma gondii [10] = test: Antiparasitic activity against green fluorescent protein expressing […] deficient Toxoplasma gondii RH infected in HFF assessed as reduction of ycf24/UPRT genes copy number ratio at 1 uM treated for 48 hrs immediately after infection followed by reinoculated into fresh HFF monolayers measured after 48 hrs by RT-PCR analysis; type: functional; summary of the method: as §2

Compound | Activity (Toxoplasma gondii [1]) | MIC (Bacillus subtilis) [µM] | IC50 (Toxoplasma gondii [2]) [µM] | IC50 (Toxoplasma gondii [3]) [µM] | CC50 (HFF) [µM] | IC50 (Toxoplasma gondii [4]) [µM] | IC50 (Toxoplasma gondii [5]) [µM] | IC50 (Toxoplasma gondii [6]) [µM] | Ratio (Toxoplasma gondii [7]) | Ratio (Toxoplasma gondii [8]) | Ratio (Toxoplasma gondii [9]) | Ratio (Toxoplasma gondii [10])
CC[C@H]1OC(=O)[C@H](C)[C@@H](O[C@H]2C[C@@](C)(OC)[C@@H](O)[C@H](C)O2)[C@H](C)[C@@H](O[C@@H]2O[C@H](C)C[C@H](N(C)C)[C@H]2O)[C@](C)(O)C[C@@H](C)CN(Cc2ccc(C)cc2)[C@H](C)[C@@H](O)[C@]1(C)O | Active | 0.3 (≈ 0.252 µg/mL) | 0.6 | 5 | 38 | 0.7 | 9 | – | – | – | – | –
CC[C@H]1OC(=O)[C@H](C)[C@@H](O[C@H]2C[C@@](C)(OC)[C@@H](O)[C@H](C)O2)[C@H](C)[C@@H](O[C@@H]2O[C@H](C)C[C@H](N(C)C)[C@H]2O)[C@](C)(OC)C[C@@H](C)CN(Cc2ccccc2)[C@H](C)[C@@H](O)[C@]1(C)O | – | 0.3 (≈ 0.252 µg/mL) | 5 | 7 | 13 | 4 | 10 | 2 | – | – | – | –
CC[C@H]1OC(=O)[C@H](C)[C@@H](O[C@H]2C[C@@](C)(OC)[C@@H](O)[C@H](C)O2)[C@H](C)[C@@H](O[C@@H]2O[C@H](C)C[C@H](N(C)C)[C@H]2O)[C@](C)(O)C[C@@H](C)CN(CC2CCCCC2)[C@H](C)[C@@H](O)[C@]1(C)O | Active | 0.3 (≈ 0.249 µg/mL) | 0.6 | 7 | 36 | 0.6 | 12 | – | – | – | – | –
CCc1nc(N)nc(N)c1-c1ccc(Cl)cc1 [PYRIMETHAMINE] | – | – | – | – | – | – | – | – | 27 | 23 | 22 | 29
C=CCO[C@]1(C)C[C@@H](C)CN(Cc2ccccc2)[C@H](C)[C@@H](O)[C@](C)(O)[C@@H](CC)OC(=O)[C@H](C)[C@@H](O[C@H]2C[C@@](C)(OC)[C@@H](O)[C@H](C)O2)[C@H](C)[C@H]1O[C@@H]1O[C@H](C)C[C@H](N(C)C)[C@H]1O | – | 6 (≈ 5.19 µg/mL) | 10 | 7 | 14 | > 10 | > 10 | 5 | – | – | – | –
CCCN1C[C@H](C)C[C@@](C)(O)[C@H](O[C@@H]2O[C@H](C)C[C@H](N(C)C)[C@H]2O)[C@@H](C)[C@H](O[C@H]2C[C@@](C)(OC)[C@@H](O)[C@H](C)O2)[C@@H](C)C(=O)O[C@H](CC)[C@@](C)(O)[C@H](O)[C@H]1C | – | 0.6 (≈ 0.466 µg/mL) | – | – | 139 | – | – | 16 | – | – | – | –
C=CCO/N=C1\[C@H](C)C[C@@](C)(O)[C@H](O[C@@H]2O[C@H](C)C[C@H](N(C)C)[C@H]2O)[C@@H](C)[C@H](O[C@H]2C[C@@](C)(OC)[C@@H](O)[C@H](C)O2)[C@@H](C)C(=O)O[C@H](CC)[C@@](C)(O)[C@H](O)[C@H]1C | – | 0.04 (≈ 0.0316 µg/mL) | – | – | 16 | – | – | 2.7 | – | – | – | –
C=CCO[C@]1(C)C[C@@H](C)CN(C(=O)NCc2ccccc2)[C@H](C)[C@@H](O)[C@](C)(O)[C@@H](CC)OC(=O)[C@H](C)[C@@H](O[C@H]2C[C@@](C)(OC)[C@@H](O)[C@H](C)O2)[C@H](C)[C@H]1O[C@@H]1O[C@H](C)C[C@H](N(C)C)[C@H]1O | – | 1.5 (≈ 1.36 µg/mL) | – | – | 28 | – | – | 6 | – | – | – | –
CC[C@H]1OC(=O)[C@H](C)[C@@H](O[C@H]2C[C@@](C)(OC)[C@@H](O)[C@H](C)O2)[C@H](C)[C@@H](O[C@@H]2O[C@H](C)C[C@H](N(C)C)[C@H]2O)[C@](C)(O)C[C@@H](C)/C(=N\OC)[C@H](C)[C@@H](O)[C@]1(C)O | – | 0.04 (≈ 0.0305 µg/mL) | – | – | 22 | – | – | 14 | – | – | – | –
CC[C@H]1OC(=O)[C@H](C)[C@@H](O[C@H]2C[C@@](C)(OC)[C@@H](O)[C@H](C)O2)[C@H](C)[C@@H](O[C@@H]2O[C@H](C)C[C@H](N(C)C)[C@H]2O)[C@](C)(O)C[C@@H](C)CN[C@H](C)[C@@H](O)[C@]1(C)O | – | 1.2 (≈ 0.882 µg/mL) | – | – | 386 | – | – | 65 | – | – | – | –
CC[C@H]1OC(=O)[C@H](C)[C@@H](O[C@H]2C[C@@](C)(OC)[C@@H](O)[C@H](C)O2)[C@H](C)[C@@H](O[C@@H]2O[C@H](C)C[C@H](N(C)C)[C@H]2O)[C@](C)(O)C[C@@H](C)CN(Cc2ccc(F)cc2)[C@H](C)[C@@H](O)[C@]1(C)O | Active | 0.3 (≈ 0.253 µg/mL) | 0.5 | 6 | 31 | 0.7 | 9 | – | – | – | – | –
CCCO/N=C1\[C@H](C)C[C@@](C)(O)[C@H](O[C@@H]2O[C@H](C)C[C@H](N(C)C)[C@H]2O)[C@@H](C)[C@H](O[C@H]2C[C@@](C)(OC)[C@@H](O)[C@H](C)O2)[C@@H](C)C(=O)O[C@H](CC)[C@@](C)(O)[C@H](O)[C@H]1C | – | 0.04 (≈ 0.0316 µg/mL) | – | – | 7 | – | – | 1.6 | – | – | – | –
CC[C@H]1OC(=O)[C@H](C)[C@@H](O[C@H]2C[C@@](C)(OC)[C@@H](O)[C@H](C)O2)[C@H](C)[C@@H](O[C@@H]2O[C@H](C)C[C@H](N(C)C)[C@H]2O)[C@](C)(OC)C[C@@H](C)CN(C)[C@H](C)[C@@H](O)[C@]1(C)O | – | 5 (≈ 3.82 µg/mL) | – | – | 454 | – | – | 89 | – | – | – | –
CC[C@H]1OC(=O)[C@H](C)[C@@H](O[C@H]2C[C@@](C)(OC)[C@@H](O)[C@H](C)O2)[C@H](C)[C@@H](O[C@@H]2O[C@H](C)C[C@H](N(C)C)[C@H]2O)[C@](C)(O)C[C@@H](C)C(=O)[C@H](C)[C@@H](O)[C@]1(C)O [ERYTHROMYCIN] | – | 0.04 (≈ 0.0294 µg/mL) | – | – | 475 | – | – | 93 | – | – | – | –
CC[C@H]1OC(=O)[C@H](C)[C@@H](O[C@H]2C[C@@](C)(OC)[C@@H](O)[C@H](C)O2)[C@H](C)[C@@H](O[C@@H]2O[C@H](C)C[C@H](N(C)C)[C@H]2O)[C@](C)(O)C[C@@H](C)/C(=N\OCc2ccccc2)[C@H](C)[C@@H](O)[C@]1(C)O | – | 0.04 (≈ 0.0336 µg/mL) | – | – | 3 | – | – | 1.4 | – | – | – | –
C=CCO[C@]1(C)C[C@@H](C)CN(CC=C)[C@H](C)[C@@H](O)[C@](C)(O)[C@@H](CC)OC(=O)[C@H](C)[C@@H](O[C@H]2C[C@@](C)(OC)[C@@H](O)[C@H](C)O2)[C@H](C)[C@H]1O[C@@H]1O[C@H](C)C[C@H](N(C)C)[C@H]1O | – | 5 (≈ 4.08 µg/mL) | – | – | 38 | – | – | 12 | – | – | – | –
CC[C@H]1OC(=O)[C@H](C)[C@@H](O[C@H]2C[C@@](C)(OC)[C@@H](O)[C@H](C)O2)[C@H](C)[C@@H](O[C@@H]2O[C@H](C)C[C@H](N(C)C)[C@H]2O)[C@](C)(O)C[C@@H](C)CN(CCCc2ccccc2)[C@H](C)[C@@H](O)[C@]1(C)O | Active | 0.6 (≈ 0.512 µg/mL) | 0.6 | 4 | 33 | 0.6 | 8 | – | – | – | – | –
CC[C@H]1OC(=O)[C@H](C)[C@@H](O[C@H]2C[C@@](C)(OC)[C@@H](O)[C@H](C)O2)[C@H](C)[C@@H](O[C@@H]2O[C@H](C)C[C@H](N(C)C)[C@H]2O)[C@](C)(O)C[C@@H](C)CN(C(=O)NCc2ccccc2)[C@H](C)[C@@H](O)[C@]1(C)O | – | 1.2 (≈ 1.04 µg/mL) | – | – | 222 | – | – | 12 | – | – | – | –
